Experimental data pooled from the literature.
Target: Serine/threonine-protein kinase tousled-like 2 (TLK2, Homo sapiens, UniProt Q86UE8)

Structure (SMILES)	test	conditions	quantity	value
Cc1ccc(Nc2nccc(N(C)c3ccc4c(C)n(C)nc4c3)n2)cc1S(N)(=O)=O	cell-free assay, inhibitor	0.5 µM	remaining signal	85.6%
CCN(CC)c1ccc(C2=NNC(=O)CC2C)cc1[N+](=O)[O-] (stereo not drawn)	enzyme activity, inhibitor	10 µM	remaining activity	82%
O=C(Nc1cccnn1)N1CC(C/C=C/c2cncc(Oc3ccc(C(F)(F)F)cn3)n2)C1	cell-free assay, competition with immobilised ligand	1 µM	remaining binding	100%
CCCS(=O)(=O)Nc1ccc(F)c(C(=O)c2c[nH]c3ncc(-c4ccc(Cl)cc4)cc23)c1F	enzyme activity, inhibitor	1 µM	inhibition	< 10%
CNC(=O)Nc1ccc2c(c1)CC[C@@]21OC(=O)N(CC(=O)N(Cc2ccc(F)cc2)[C@@H](C)C(F)(F)F)C1=O	cell-free assay, competition with immobilised ligand	1 µM	remaining binding	100%
CN1CC(Oc2cnc(C#N)cc2-c2ccn3nc(NC(=O)C4CC4)cc3c2)C1	enzyme activity, inhibitor	1 µM	inhibition	1%
Cc1ccc(C(=O)Nc2ccc(CN3CCN(C)CC3)c(C(F)(F)F)c2)cc1C#Cc1cnc2cccnn12	enzyme activity, inhibitor	23.5 nM	remaining activity	100%
CNC(=O)c1cc(Oc2ccc(NC(=O)Nc3ccc(Cl)c(C(F)(F)F)c3)cc2)ccn1	enzyme activity, inhibitor	0.3 µM	inhibition	-9%
O=C(Nc1cnc(Oc2ccc(F)cc2)nc1)N1CCc2ncccc2[C@@H]1c1ccc(F)cc1	cell-free assay, competition with immobilised ligand	1 µM	remaining binding	89%
O=C1NC(=O)c2cc(Nc3ccc(F)cc3)c(Nc3ccc(F)cc3)cc21	cell-free assay	0.5 µM	remaining signal	93.5%
COc1cccc2c(NCc3ccccc3)nc(-n3c(N)nc4ccccc43)nc12	target engagement in cells, inhibitor, chemoproteomics	20 mM	inhibition	-7.5%
Cc1sc(C(=O)NC2COC2)cc1-n1cc(NC(=O)Nc2c(F)cccc2Cl)cn1	enzyme activity, inhibitor	10 µM	remaining activity	97.2%
CN(C)c1ncnc(-c2ccc3nc(Nc4cc(CN5CCN(C(=O)CC(F)(F)F)CC5)ccn4)[nH]c3c2)c1Cl	cell-free assay, competition with immobilised ligand	1 µM	remaining binding	100%
Nc1ncnc2occ(-c3ccc(NC(=O)Nc4cc(C(F)(F)F)ccc4F)cc3)c12	cell-free assay, inhibitor	20 µM	remaining signal	89%
CCCCN(CCCC)C(=O)CN1C[C@@H](c2cc(OC)c3c(c2)OCO3)[C@H](C(=O)O)[C@H]1CC(C)(C)CCC	cell-free assay, competition with immobilised ligand	1 µM	remaining binding	100%
O=C(Nc1cnn(-c2csc(C(=O)NC3COC3)c2)c1)Nc1ccccc1Cl	enzyme activity, inhibitor	5 µM	remaining activity	99.1%
CC(C)(C)c1nc(-c2cccc(NS(=O)(=O)c3c(F)cccc3F)c2F)c(-c2ccnc(N)n2)s1	enzyme activity, inhibitor, radiometric	1 µM	remaining activity	96%
CC(C)(O)[C@H]1CC[C@H](Nc2ccc3ncc(-c4cccc(C(F)(F)F)c4)n3n2)CC1	enzyme activity, inhibitor	1 µM	remaining activity	103%
COc1cc(Nc2c(C#N)cnc3cc(OCCCN4CCN(C)CC4)c(OC)cc23)c(Cl)cc1Cl	cell-free assay	0.5 µM	remaining signal	92.2%
CCC(=O)N[C@@H]1CC[C@H](C(=O)N(C)c2ccc(-c3nc4ccccc4o3)cc2)C1	cell-free assay, competition with immobilised ligand	1 µM	remaining binding	100%
Cc1ccc(C(=O)NCc2ccsc2)cc1C#Cc1cn(C(C)C)c2ncnc(N)c12	enzyme activity, inhibitor	1 µM	activity vs control	97%
